From PubChem
A1 apoptosis 2 = compounds inhibiting A1, read as caspase activation | MEF A1-2A-BIM cells, caspase-Glo luminescence, 3 h; percent of clofoctol response, DMSO zero | caspase activation, % (test concentration not listed) | 24,000 tested, under 10 active | AID 2465; in the data active = caspase activation above about 5.9%
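Evaluation: Caspase-3/7 activity from luminescence increase | Assay system: A1-2A-BIM mouse embryonic fibroblasts | Quantity: 2500 MEF cells/well | Medium: RPMI-1640 plus 10% FBS | Detection: Caspase-Glo 3/7 luminescence, 1 h at room temperature | Dosing: 50 nL compound per well, pinned | Timing: Cells settled overnight, compound exposure 3 h at 37 °C, 5% CO2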
T cruzi HTS = inhibitors of intracellular Trypanosoma cruzi | intracellular Trypanosoma cruzi in host cells, plate reader | activity score (inhibition), % at 5.01 µM | actives 4.9% (n = 22,000) | AID 651903; in the data active = activity score above about 55%;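 also: parasites and compound incubated about four days before reading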
INS-1E ATP HTS = rescue of cytokine-induced death in INS-1E beta cells; INS-1E cytokine-induced death, ATP luminescence, 48 h; normalised: neutral wells 0, positive control 100; protection from cytokine-induced ATP loss, % at 10 µM; actives 0.1% (n = 20,000);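 active = mean replicate protection from cytokine-induced ATP loss at least 50% and at least 75% of replicates each reaching 50%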
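Assay system: INS-1E rat insulinoma cells. Amount: 8000 cells per well. Medium: phenol-red-free RPMI with 5% fetal bovine serum. Reagent: IL-1β, TNF-α and IFN-γ cytokine mix. Doses: one compound concentration, pin transfer. Schedule: 48 h co-treatment, 10 min post-lysis read. Detection: CellTiter-Glo luminescence measuring cellular ATP.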
Hits are given with their value; - = inactive; ? = inconclusive; . = no result shown. The full list was thinned out, with hits kept by preference.

SMILES	A1 apoptosis 2	T cruzi HTS	INS-1E ATP HTS
C[C@@H]1CN([C@@H](C)CO)C(=O)c2cccc(NC(=O)c3nc4ccccc4s3)c2O[C@@H]1CN(C)S(=O)(=O)c1ccc(F)cc1	-	-	-
C[C@H]1CN([C@@H](C)CO)C(=O)c2cc(NS(=O)(=O)c3ccc(Cl)cc3)ccc2O[C@H]1CN(C)Cc1ccc(C(=O)Nc2ccccc2N)cc1	.	73	-
C[C@H]1CN([C@@H](C)CO)C(=O)Cc2cc(NC(=O)Nc3cccc4ccccc34)ccc2O[C@@H]1CN(C)Cc1ccccc1	.	58.0	-
O=C(CCCCC(=O)N/N=C/c1cccs1)NO	.	-	-
C[C@H](CO)N1C[C@H](C)[C@@H](CN(C)Cc2ccc(C(F)(F)F)cc2)Oc2c(NC(=O)c3nc4ccccc4s3)cccc2C1=O	.	62	-
C[C@H]1CN([C@@H](C)CO)C(=O)c2cc(NC(=O)Nc3ccc(C(F)(F)F)cc3)ccc2O[C@H]1CN(C)Cc1ccc(Oc2ccccc2)cc1	.	80	-
C[C@@H]1CCCCO[C@H](CN(C)Cc2ccc(C(F)(F)F)cc2)[C@H](C)CN([C@H](C)CO)C(=O)c2cc(NC(=O)Nc3cccc4ccccc34)ccc2O1	-	.	.
C[C@@H]1CCCCO[C@H](CN(C)C(=O)NC2CCCCC2)[C@H](C)CN([C@H](C)CO)C(=O)c2cc(NC(=O)C3CCCCC3)ccc2O1	-	.	.
O=C(NO)c1ccc(C(=O)N/N=C/c2ccc(Br)s2)cc1	.	-	-
C[C@H](CO)N1C[C@H](C)[C@@H](CN(C)Cc2ccc(C(=O)Nc3ccccc3N)cc2)Oc2c(NC(=O)Nc3ccccc3)cccc2C1=O	.	61	-
C[C@H]1CN([C@@H](C)CO)C(=O)c2cccc(NC(=O)c3nc4ccccc4s3)c2O[C@H]1CN(C)Cc1ccc(C(F)(F)F)cc1	-	-	-
O=C(NO)c1cccc(C(=O)N/N=C/c2cc(Br)cc([N+](=O)[O-])c2O)c1	-	-	-
C=CCNC(=O)[C@H]1[C@@H]2C(=O)O[C@@H](c3ccccc3)[C@@H](c3ccccc3)N2[C@@H](c2ccccc2OCCO)[C@]12C(=O)Nc1ccccc12	-	.	.
C[C@@H]1CN([C@H](C)CO)C(=O)Cc2cc(NC(=O)Nc3cccc4ccccc34)ccc2O[C@@H]1CN(C)CC1CCCCC1	-	-	-
C[C@H](CO)N1C[C@H](C)[C@H](CN(C)Cc2ccc3c(c2)OCO3)Oc2ccc(NC(=O)Nc3ccc(C(F)(F)F)cc3)cc2CC1=O	-	74	-
C[C@@H]1CN([C@H](C)CO)C(=O)c2cccc(NC(=O)Nc3cccc4ccccc34)c2O[C@@H]1CN(C)Cc1ccc2c(c1)OCO2	-	-	-
O=C(N/N=C/c1cc(Br)cs1)c1ccccn1	-	-	-
C[C@H]1CN([C@@H](C)CO)C(=O)Cc2cc(NC(=O)Cc3cn(C)c4ccccc34)ccc2O[C@H]1CN(C)Cc1ccc(C(=O)Nc2ccccc2N)cc1	.	66	-
C[C@@H]1CN([C@H](C)CO)C(=O)c2cc(NC(=O)Nc3cccc4ccccc34)ccc2O[C@@H]1CN(C)Cc1ccc2c(c1)OCO2	-	-	-
C[C@H]1CN([C@@H](C)CO)C(=O)Cc2cc(NS(=O)(=O)c3ccccc3)ccc2O[C@@H]1CN(C)S(=O)(=O)c1ccc(Cl)cc1	-	-	-
CCOc1cc(/C=N/NC(=O)CCCCCCC(=O)OC)ccc1O	.	-	-
CCCC(O)C#Cc1cnc2c(c1)C(=O)N([C@H](C)CO)C[C@H](C)[C@H](CN(C)S(=O)(=O)c1cccs1)O2 (stereo not given in full)	-	-	.
Cc1ccc(S(=O)(=O)Nc2ccc3c(c2)CC(=O)N([C@@H](C)CO)C[C@H](C)[C@@H](CN(C)Cc2ccc(C(=O)Nc4ccccc4N)cc2)O3)cc1	-	-	-
C[C@H](CO)N1C[C@H](C)[C@H](CN(C)S(=O)(=O)c2ccc(Cl)cc2)Oc2ccc(NS(=O)(=O)c3ccc(Cl)cc3)cc2C1=O	-	63.6	.
C[C@H](CO)N1C[C@H](C)[C@@H](CN(C)C(=O)Nc2ccc(C(F)(F)F)cc2)Oc2ccc(NC(=O)Nc3ccc4c(c3)OCO4)cc2CC1=O	-	.	.
SMILES	A1 apoptosis 2	T cruzi HTS	INS-1E ATP HTS
Cc1ccc(S(=O)(=O)N(C)C[C@H]2Oc3c(NC(=O)c4nc5ccccc5s4)cccc3C(=O)N([C@@H](C)CO)C[C@@H]2C)cc1	.	74.7	-
C[C@@H]1CN([C@H](C)CO)C(=O)Cc2cc(NC(=O)Nc3cccc4ccccc34)ccc2O[C@@H]1CN(C)Cc1ccc(-c2ccccc2)cc1	-	?	-
C[C@H]1CN([C@@H](C)CO)C(=O)CCCn2cc(nn2)CO[C@@H]1CN(C)Cc1ccc(Oc2ccccc2)cc1	-	-	.
C[C@H](CO)N1C[C@H](C)[C@H](CN(C)Cc2ccc(C(F)(F)F)cc2)Oc2c(NC(=O)c3nc4ccccc4s3)cccc2C1=O	-	67	-
Cc1ccc(S(=O)(=O)N(C)C[C@H]2Oc3c(NC(=O)c4ccc(-c5nccs5)cc4)cccc3C(=O)N([C@@H](C)CO)C[C@H]2C)cc1	.	-	-
C[C@@H]1CN([C@@H](C)CO)C(=O)c2cc(NC(=O)Nc3ccc(F)cc3)ccc2O[C@@H](C)CCCCO[C@@H]1CN(C)CC1CCCCC1	-	.	.
COc1ccc(O)c(/C=N/NC(=O)c2ccccc2O)c1	-	-	-
C[C@@H]1CN([C@H](C)CO)C(=O)c2cccc(NS(=O)(=O)c3ccc(Cl)cc3)c2O[C@@H]1CN(C)C(=O)Nc1ccc(C(F)(F)F)cc1	-	-	-
C[C@@H]1CN([C@@H](C)CO)C(=O)Cc2cc(NC(=O)NC3CCCCC3)ccc2O[C@@H]1CN(C)Cc1ccc(Oc2ccccc2)cc1	.	-	-
C[C@H]1CN([C@@H](C)CO)C(=O)c2cccc(NC(=O)Nc3ccc(C(F)(F)F)cc3)c2O[C@H]1CN(C)C(=O)Nc1ccc(F)cc1	-	59.8	-
C[C@@H]1CN([C@@H](C)CO)C(=O)c2cccc(NC(=O)NC3CCCCC3)c2O[C@@H]1CN(C)Cc1ccccc1	-	-	-
C[C@@H]1CN([C@H](C)CO)C(=O)Cc2cc(NC(=O)Nc3ccc(C(F)(F)F)cc3)ccc2O[C@@H]1CN(C)Cc1ccc(C(=O)Nc2ccccc2N)cc1	-	83.4	-
Cc1cc(C(=O)Nc2cccc3c2O[C@H](CN(C)C(=O)Nc2ccccc2)[C@@H](C)CN([C@@H](C)CO)C3=O)n(C)n1	-	-	-
C[C@@H]1CN([C@H](C)CO)C(=O)c2cccc(NC(=O)c3nc4ccccc4s3)c2O[C@H]1CN(C)Cc1ccc(C(F)(F)F)cc1	.	61.6	-
C[C@@H]1CN([C@@H](C)CO)C(=O)Cc2cc(NC(=O)Cc3cn(C)c4ccccc34)ccc2O[C@@H]1CN(C)Cc1ccc(C(=O)Nc2ccccc2N)cc1	-	.	.
C[C@@H]1CN([C@H](C)CO)C(=O)c2cc(N(C)C)ccc2O[C@H]1CN(C)Cc1ccc(C(=O)Nc2ccccc2N)cc1	.	63	-
COc1cc(/C=N/NC(=O)c2ccccc2O)c([N+](=O)[O-])cc1OC	-	-	-
O=C(CCCCC(=O)N/N=C/c1c(O)ccc2ccccc12)NO	-	-	132
C[C@H]1CN([C@@H](C)CO)C(=O)Cc2cc(NS(=O)(=O)c3ccc(F)cc3)ccc2O[C@@H]1CN(C)S(=O)(=O)c1ccc(Cl)cc1	-	-	-
C=CCNC(=O)[C@@H]1[C@H]2C(=O)O[C@H](c3ccccc3)[C@H](c3ccccc3)N2[C@H](c2ccccc2OCCO)[C@@]12C(=O)Nc1ccc(C#CC3(O)CCCCCC3)cc12	-	.	.
